Data on seven compounds can be found in ChEMBL document CHEMBL2424622, “Development of amino-pyrimidine inhibitors of c-Jun N-terminal kinase (JNK): kinase profiling guided optimization of a 1,2,3-benzotriazole lead” (Bioorg Med Chem Lett, 2013).

Assay [1] deals with Dual specificity protein kinase CLK2 (Homo sapiens) (UniProt P49760). The assay can be described thus: Competitive binding affinity to CLK2 (unknown origin) at 10 uM in presence of ATP relative to control. An outline of the steps:
(§1)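 In vitro ATP-site competition binding assay across a diverse panel of 128 kinases, with each compound tested at a single concentration. Kinase binding is expressed relative to control.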

The target in assay [2] is Serine/threonine-protein kinase 16 (Homo sapiens, UniProt O75716). The assay can be described thus: Competitive binding affinity to STK16 (unknown origin) at 10 uM in presence of ATP relative to control. An outline of the steps: (§2)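 In vitro ATP-site competition binding assay across a diverse panel of 128 kinases, with compound tested at a single concentration. Kinase selectivity scores (S15) were calculated from the panel profiles.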

The target of assay [3] is Vascular endothelial growth factor receptor 2 (Homo sapiens) (UniProt P35968). The assay can be described thus: Competitive binding affinity to VEGFR2 (unknown origin) at 10 uM in presence of ATP relative to control. The method, boiled down:
as §2

For assay [4], the target named is Tyrosine-protein kinase Fes/Fps (Homo sapiens) (UniProt P07332). The assay can be described thus: Competitive binding affinity to FES (unknown origin) at 10 uM in presence of ATP relative to control. An outline of the steps:
(§3)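 In vitro ATP-site competition binding assay, part of profiling against a diverse panel of 128 kinases. Each compound was tested at a single concentration of 10 µM. Kinome selectivity was summarized as S15 selectivity scores.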

Assay [5] has as its target Ephrin type-A receptor 4 (Homo sapiens) (UniProt P54764). The assay is described as follows: Competitive binding affinity to EPHA4 (unknown origin) at 10 uM in presence of ATP relative to control. An outline of the steps:
as §3

The target in assay [6] is T1, Serine/threonine-protein kinase 36 (Homo sapiens) (UniProt Q9NRP7).
T1 sequence (whole entry): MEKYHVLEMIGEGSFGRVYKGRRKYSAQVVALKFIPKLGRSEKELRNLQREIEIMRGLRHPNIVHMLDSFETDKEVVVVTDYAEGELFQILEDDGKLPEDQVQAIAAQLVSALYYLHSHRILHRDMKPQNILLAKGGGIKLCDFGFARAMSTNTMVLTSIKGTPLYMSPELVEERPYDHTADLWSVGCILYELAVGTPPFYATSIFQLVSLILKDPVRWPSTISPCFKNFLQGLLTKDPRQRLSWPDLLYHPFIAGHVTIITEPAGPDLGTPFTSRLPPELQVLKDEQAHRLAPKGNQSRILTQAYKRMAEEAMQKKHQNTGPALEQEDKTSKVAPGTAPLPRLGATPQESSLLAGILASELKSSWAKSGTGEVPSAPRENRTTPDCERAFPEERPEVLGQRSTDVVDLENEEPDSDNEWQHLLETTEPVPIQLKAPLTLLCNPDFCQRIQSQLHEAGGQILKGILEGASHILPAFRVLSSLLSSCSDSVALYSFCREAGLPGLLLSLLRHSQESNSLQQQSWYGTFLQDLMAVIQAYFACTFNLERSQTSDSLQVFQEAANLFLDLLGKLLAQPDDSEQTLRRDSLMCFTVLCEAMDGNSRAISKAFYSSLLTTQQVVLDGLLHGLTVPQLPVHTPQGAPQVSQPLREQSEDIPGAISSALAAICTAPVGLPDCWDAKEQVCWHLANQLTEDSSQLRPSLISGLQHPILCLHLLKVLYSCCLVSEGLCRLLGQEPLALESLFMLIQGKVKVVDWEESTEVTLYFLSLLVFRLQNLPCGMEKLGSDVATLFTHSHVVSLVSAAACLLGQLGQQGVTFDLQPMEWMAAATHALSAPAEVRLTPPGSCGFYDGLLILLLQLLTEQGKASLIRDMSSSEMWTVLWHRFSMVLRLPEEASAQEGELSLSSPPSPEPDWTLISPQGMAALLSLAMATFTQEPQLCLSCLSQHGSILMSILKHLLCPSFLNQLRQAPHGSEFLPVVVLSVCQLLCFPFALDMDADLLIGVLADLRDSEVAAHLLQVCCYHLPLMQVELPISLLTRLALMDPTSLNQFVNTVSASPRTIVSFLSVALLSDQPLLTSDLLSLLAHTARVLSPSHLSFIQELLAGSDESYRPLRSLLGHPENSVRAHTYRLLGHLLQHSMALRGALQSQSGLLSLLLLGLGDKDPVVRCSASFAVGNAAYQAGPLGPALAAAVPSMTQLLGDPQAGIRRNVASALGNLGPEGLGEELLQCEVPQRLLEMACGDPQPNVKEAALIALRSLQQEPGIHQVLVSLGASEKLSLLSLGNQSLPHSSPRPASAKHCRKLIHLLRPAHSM
The assay is described as follows: Competitive binding affinity to STK36 (unknown origin) at 10 uM in presence of ATP relative to control. The method, boiled down:
as §1

Assay [7] addresses T2, Aurora kinase A (Homo sapiens) (UniProt O14965).
T2 sequence (whole entry): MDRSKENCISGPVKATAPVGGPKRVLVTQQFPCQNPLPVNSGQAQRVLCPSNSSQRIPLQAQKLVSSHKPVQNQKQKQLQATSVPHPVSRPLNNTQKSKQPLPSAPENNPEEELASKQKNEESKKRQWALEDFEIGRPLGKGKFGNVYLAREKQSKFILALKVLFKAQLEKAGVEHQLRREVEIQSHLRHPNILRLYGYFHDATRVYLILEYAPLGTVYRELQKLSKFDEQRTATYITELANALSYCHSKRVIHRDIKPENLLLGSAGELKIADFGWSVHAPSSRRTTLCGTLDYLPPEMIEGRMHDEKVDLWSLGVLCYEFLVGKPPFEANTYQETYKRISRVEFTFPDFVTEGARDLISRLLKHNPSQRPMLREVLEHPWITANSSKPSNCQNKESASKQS
The assay is described as follows: Competitive binding affinity to AURKA (unknown origin) at 10 uM in presence of ATP relative to control.

The target of assay [8] is MAP kinase-interacting serine/threonine-protein kinase 2 (Homo sapiens) (UniProt Q9HBH9). The assay is described as follows: Competitive binding affinity to MKNK2 (unknown origin) at 10 uM in presence of ATP relative to control. The method, boiled down:
as §2

In assay [9] the test system is Serine/threonine-protein kinase B-raf (Homo sapiens), P15056 [V600E]. The assay can be described thus: Competitive binding affinity to BRAF V600E mutant (unknown origin) at 10 uM in presence of ATP relative to control.
Sequence of Serine/threonine-protein kinase B-raf (Homo sapiens), P15056 [V600E] (P15056 whole entry V600E): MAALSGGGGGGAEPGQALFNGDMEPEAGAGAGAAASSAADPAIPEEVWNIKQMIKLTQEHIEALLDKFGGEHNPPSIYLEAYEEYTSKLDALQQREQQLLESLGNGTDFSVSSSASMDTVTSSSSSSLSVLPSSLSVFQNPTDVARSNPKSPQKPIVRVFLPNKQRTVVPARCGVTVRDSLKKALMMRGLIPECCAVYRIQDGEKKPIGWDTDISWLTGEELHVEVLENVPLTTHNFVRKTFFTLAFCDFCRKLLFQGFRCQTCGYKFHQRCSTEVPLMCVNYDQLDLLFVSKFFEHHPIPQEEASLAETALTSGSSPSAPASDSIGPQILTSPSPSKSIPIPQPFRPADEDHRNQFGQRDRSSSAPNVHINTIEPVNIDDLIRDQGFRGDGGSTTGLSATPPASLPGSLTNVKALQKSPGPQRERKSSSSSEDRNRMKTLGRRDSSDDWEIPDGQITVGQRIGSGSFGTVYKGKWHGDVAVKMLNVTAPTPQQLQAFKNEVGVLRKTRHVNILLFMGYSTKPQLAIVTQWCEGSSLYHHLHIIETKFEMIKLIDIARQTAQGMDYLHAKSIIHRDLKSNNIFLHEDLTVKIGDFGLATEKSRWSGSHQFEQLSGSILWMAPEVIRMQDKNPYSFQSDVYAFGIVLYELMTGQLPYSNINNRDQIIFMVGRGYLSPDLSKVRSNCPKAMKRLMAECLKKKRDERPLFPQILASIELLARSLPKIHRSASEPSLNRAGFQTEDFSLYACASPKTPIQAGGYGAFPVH
In assay [10] the target is Mitogen-activated protein kinase kinase kinase 4 (Homo sapiens) (UniProt Q9Y6R4). The assay can be described thus: Competitive binding affinity to MAP3K4 (unknown origin) at 10 uM in presence of ATP relative to control. An outline of the steps: as §3
The target of assay [11] is Dual specificity mitogen-activated protein kinase kinase 1 (Homo sapiens) (UniProt Q02750). The assay is described as follows: Competitive binding affinity to MEK1 (unknown origin) at 10 uM in presence of ATP relative to control.
Sequence of Dual specificity mitogen-activated protein kinase kinase 1 (Homo sapiens) (Q02750 whole entry): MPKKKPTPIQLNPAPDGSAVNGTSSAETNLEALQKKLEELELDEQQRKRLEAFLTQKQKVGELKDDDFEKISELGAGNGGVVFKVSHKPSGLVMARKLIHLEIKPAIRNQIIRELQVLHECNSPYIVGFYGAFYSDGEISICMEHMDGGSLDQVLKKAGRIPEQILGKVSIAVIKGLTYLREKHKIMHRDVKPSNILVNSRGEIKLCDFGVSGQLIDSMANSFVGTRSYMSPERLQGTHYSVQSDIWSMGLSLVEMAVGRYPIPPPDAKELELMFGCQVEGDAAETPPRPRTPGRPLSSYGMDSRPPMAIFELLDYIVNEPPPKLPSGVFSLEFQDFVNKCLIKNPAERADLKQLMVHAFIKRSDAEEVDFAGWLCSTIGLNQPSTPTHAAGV
Assay [12] relates to Fibroblast growth factor receptor 3 (Homo sapiens), P22607 [G697C]. The assay can be described thus: Competitive binding affinity to FGFR3 G697C mutant (unknown origin) at 10 uM in presence of ATP relative to control. An outline of the steps:
as §3

Assay [13] deals with Epidermal growth factor receptor (Homo sapiens), P00533 [L858R]. The assay is described as follows: Competitive binding affinity to EGFR L858R mutant (unknown origin) at 10 uM in presence of ATP relative to control. The method, boiled down: as §3
Sequence of Epidermal growth factor receptor (Homo sapiens), P00533 [L858R] (P00533 whole entry L858R): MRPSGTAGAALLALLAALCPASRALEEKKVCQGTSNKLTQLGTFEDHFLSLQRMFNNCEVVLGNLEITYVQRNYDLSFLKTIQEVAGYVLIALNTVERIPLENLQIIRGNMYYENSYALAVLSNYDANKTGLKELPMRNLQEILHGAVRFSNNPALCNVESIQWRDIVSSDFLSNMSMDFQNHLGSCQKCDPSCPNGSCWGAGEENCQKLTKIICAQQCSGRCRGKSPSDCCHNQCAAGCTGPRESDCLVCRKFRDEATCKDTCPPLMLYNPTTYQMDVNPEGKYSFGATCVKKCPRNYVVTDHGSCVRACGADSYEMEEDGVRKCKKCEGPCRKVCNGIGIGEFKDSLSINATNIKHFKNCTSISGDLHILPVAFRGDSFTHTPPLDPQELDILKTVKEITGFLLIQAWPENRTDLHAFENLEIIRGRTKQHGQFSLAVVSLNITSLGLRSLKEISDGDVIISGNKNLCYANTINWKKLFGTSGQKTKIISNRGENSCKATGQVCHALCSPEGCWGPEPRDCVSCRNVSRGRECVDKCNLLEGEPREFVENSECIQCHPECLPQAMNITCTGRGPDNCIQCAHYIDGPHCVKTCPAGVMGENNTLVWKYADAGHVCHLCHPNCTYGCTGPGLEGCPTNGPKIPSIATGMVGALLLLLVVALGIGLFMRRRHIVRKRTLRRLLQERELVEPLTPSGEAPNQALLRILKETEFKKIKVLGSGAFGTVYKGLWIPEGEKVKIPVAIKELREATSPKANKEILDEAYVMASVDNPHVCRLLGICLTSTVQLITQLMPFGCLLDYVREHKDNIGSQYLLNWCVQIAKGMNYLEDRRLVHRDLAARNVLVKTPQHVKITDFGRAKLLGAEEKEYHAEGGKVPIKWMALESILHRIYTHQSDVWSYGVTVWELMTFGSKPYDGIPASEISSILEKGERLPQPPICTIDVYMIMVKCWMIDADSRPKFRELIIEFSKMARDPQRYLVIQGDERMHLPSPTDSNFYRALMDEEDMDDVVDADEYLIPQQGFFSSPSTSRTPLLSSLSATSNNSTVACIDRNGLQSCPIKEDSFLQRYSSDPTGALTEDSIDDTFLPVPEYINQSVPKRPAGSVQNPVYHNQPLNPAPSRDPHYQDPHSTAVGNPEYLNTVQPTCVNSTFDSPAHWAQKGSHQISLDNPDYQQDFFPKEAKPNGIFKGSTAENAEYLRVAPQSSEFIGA

The structures appear in SMILES notation.

Sequence of Vascular endothelial growth factor receptor 2 (Homo sapiens) (P35968 whole entry): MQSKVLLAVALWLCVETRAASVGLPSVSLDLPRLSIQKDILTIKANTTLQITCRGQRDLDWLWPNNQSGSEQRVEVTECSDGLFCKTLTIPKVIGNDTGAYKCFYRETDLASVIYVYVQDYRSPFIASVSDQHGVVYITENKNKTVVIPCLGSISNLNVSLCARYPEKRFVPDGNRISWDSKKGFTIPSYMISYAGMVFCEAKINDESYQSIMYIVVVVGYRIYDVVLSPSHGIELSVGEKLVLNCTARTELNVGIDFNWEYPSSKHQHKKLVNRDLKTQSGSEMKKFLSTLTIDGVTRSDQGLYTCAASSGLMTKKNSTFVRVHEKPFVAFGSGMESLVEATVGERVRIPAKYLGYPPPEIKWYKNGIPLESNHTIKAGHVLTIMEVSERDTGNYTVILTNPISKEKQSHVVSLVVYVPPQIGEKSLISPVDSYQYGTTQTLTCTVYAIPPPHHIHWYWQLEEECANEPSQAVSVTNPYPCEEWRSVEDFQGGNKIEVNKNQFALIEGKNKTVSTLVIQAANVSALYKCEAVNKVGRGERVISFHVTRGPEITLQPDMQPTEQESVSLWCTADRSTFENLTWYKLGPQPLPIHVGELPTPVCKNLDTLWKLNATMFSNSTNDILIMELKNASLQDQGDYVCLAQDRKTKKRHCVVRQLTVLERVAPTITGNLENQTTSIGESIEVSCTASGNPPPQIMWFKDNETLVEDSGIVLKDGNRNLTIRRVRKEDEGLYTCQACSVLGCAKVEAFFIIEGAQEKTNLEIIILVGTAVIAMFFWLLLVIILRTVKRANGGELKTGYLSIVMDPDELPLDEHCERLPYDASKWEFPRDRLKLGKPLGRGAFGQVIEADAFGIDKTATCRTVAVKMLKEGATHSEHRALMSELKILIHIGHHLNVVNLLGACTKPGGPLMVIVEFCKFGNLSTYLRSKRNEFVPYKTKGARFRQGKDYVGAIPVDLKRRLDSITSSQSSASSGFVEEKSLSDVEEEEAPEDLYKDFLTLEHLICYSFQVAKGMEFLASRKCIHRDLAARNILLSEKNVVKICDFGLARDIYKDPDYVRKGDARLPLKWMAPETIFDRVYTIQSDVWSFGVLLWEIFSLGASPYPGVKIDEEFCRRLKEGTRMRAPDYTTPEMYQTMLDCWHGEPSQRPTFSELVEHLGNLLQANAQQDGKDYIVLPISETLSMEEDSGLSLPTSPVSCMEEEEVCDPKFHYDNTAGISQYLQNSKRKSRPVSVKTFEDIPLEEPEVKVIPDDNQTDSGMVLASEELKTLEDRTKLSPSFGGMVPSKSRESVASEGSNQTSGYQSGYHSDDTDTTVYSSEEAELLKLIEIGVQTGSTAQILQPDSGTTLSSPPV
Sequence of MAP kinase-interacting serine/threonine-protein kinase 2 (Homo sapiens) (Q9HBH9 whole entry, looked up): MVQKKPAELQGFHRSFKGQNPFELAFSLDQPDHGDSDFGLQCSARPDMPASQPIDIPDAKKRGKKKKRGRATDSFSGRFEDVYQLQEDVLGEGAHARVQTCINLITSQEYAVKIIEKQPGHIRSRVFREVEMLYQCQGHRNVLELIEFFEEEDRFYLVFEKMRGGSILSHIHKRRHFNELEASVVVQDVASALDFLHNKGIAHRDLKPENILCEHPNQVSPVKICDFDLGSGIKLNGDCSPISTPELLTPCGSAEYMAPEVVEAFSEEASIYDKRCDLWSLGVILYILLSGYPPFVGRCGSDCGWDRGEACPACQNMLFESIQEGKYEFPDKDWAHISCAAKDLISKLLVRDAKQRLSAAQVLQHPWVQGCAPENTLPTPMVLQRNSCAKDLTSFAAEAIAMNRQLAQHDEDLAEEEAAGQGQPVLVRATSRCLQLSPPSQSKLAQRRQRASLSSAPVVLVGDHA
Sequence of Fibroblast growth factor receptor 3 (Homo sapiens), P22607 [G697C] (P22607 whole entry G697C): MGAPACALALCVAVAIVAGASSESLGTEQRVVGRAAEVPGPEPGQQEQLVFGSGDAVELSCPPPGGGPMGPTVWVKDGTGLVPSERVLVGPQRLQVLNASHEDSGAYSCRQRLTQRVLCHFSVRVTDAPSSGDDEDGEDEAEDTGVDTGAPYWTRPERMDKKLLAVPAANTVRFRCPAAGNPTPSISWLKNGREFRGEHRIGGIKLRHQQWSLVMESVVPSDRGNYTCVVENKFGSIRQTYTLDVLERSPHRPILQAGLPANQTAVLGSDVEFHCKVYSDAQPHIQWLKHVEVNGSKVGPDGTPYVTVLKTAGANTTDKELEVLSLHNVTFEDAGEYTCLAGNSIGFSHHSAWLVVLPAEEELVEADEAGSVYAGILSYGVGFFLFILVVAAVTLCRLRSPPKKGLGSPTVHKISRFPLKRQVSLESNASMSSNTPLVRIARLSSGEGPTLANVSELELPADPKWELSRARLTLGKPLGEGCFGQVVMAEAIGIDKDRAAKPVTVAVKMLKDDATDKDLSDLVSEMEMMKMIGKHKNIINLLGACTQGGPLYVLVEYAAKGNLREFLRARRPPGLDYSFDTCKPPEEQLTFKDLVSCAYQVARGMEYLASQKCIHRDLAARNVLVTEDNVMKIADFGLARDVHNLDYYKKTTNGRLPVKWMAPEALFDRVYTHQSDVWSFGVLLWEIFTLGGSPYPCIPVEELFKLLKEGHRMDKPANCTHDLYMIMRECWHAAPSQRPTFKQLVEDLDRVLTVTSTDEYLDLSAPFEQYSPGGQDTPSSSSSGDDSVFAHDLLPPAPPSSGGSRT

What is called inhibition is the change of the read-out against control, counted positive when it falls. Turning to `O=C([C@H]1CC[C@H](Nc2nccc(-n3nnc4ccccc43)n2)CC1)N1CCOCC1`, the inhibition in assay [1] was 94%; in assay [2], 93%; in assay [3], < 50%; in assay [4], < 50%; in [5], < 50%; in assay [6], 95%. In addition, the inhibition is 80% in [7], 97% in assay [8], < 50% in [9] and < 50% in assay [10].
Consider `CS(=O)(=O)CCCOc1cccc2c1ccn2-c1ccnc(N[C@H]2CC[C@H](C(=O)N3CCC(O)CC3)CC2)n1`, for which the inhibition in assay [2] was > 85%.
Take `O[C@H]1CC[C@H](Nc2nccc(-n3ccc4ccccc43)n2)CC1`: the inhibition in [1] is 97%; in [2], < 50%; in assay [11], < 50%; in assay [3] it was < 50%; in [4], < 50%; in assay [12], < 50%. The inhibition in assay [5] was < 50%; in assay [6], 84%; in [7] it was < 50%; in assay [8], < 50%; in [9] it was < 50%; in assay [13], < 50%. The inhibition in assay [10] was < 50%.
For `O[C@H]1CC[C@H](Nc2nccc(-n3ncc4ccccc43)n2)CC1`, the inhibition in assay [1] was 99%; in [2], 81%; in assay [11], < 50%; in assay [3], < 50%; in [4], < 50%; in assay [12], < 50%. Besides, the inhibition in [5] was < 50%; in [6], 97%; in assay [7], < 50%; in assay [8] it was 75%; in assay [9], < 50%; in assay [13], < 50%. Moreover, in [10], the inhibition is < 50%.
On to `O[C@H]1CC[C@H](Nc2nccc(-c3n[nH]c4ccccc34)n2)CC1`, for which the inhibition in assay [1] is 95%; in [2], 100%; in assay [3], 91%; in assay [4], < 50%; in [12], < 50%; in assay [5], < 50%. Moreover, the inhibition in assay [6] is 99%; in [7], 92%; in [8] it was 87%; in assay [9] it was < 50%; in assay [13] it was < 50%; in [10] it was 100%.
As to `N[C@H]1CC[C@H](Nc2nccc(-n3nnc4ccccc43)n2)CC1`, the inhibition in [1] was 100%; in [2], 83%; in [3], < 50%; in assay [4], < 50%; in assay [5], < 50%; in [6], 100%. For the same compound, the inhibition in assay [7] was < 50%; in assay [8] it was 100%; in [9], < 50%; in [10], 84%.
On to `O[C@H]1CC[C@H](Nc2nccc(-n3nnc4ccccc43)n2)CC1`, for which the inhibition in assay [1] was 99%; in [2], < 50%; in assay [11] it was < 50%; in [3], < 50%; in [4], < 50%; in assay [12], < 50%. Moreover, the inhibition in [5] was < 50%; in [6] it was 96%; in [7] it was < 50%; in assay [8], 86%; in assay [9], < 50%; in assay [13], < 50%. Also, in assay [10], the inhibition was < 50%.
